Assay results as given in ChEMBL document CHEMBL4177771, “Endoplasmic Reticulum-Localized Two-Photon-Absorbing Boron Dipyrromethenes as Advanced Photosensitizers for Photodynamic Therapy” (J Med Chem, 2018).
Active and inactive are the calls of the source. The calls are words filed in the database; no cut-off is given here.

Tests used:
[1] = Drug uptake in lysosome of human HeLa cells at 4 uM after 4 hrs by […]-based confocal microscopic method; type: ADME, subcellular
[2] = Drug uptake in endoplasmic reticulum of human HepG2 cells at 4 uM after 4 hrs by ER-tracker green-based confocal microscopic method; type: ADME, subcellular; settings: hepg2, 4 h
Procedure, shortened: (§1)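 Cells on glass-bottom dishes given 2 μM for 2 h or 4 μM for 4 h at 37 °C. After PBS washes, stained in HBSS with 0.2 μM ER-tracker or Mito-tracker green for 15 min at 37 °C. Confocal imaging: trackers excited at 488 nm, emission 500–570 nm; BODIPY excited at 633 nm, emission 650–760 nm.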

[3] = Drug uptake in mitochondria of human HeLa cells at 4 uM after 4 hrs by Mito-tracker green-based confocal microscopic method; type: ADME; procedure, shortened: as §1
[4] = Drug uptake in lysosome of human HepG2 cells at 4 uM after 4 hrs by […]-based confocal microscopic method; type: ADME, subcellular; settings: hepg2, 4 h
[5] = Drug uptake in mitochondria of human HepG2 cells at 4 uM after 4 hrs by Mito-tracker green-based confocal microscopic method; type: ADME; settings: hepg2, 4 h; procedure, shortened: as §1
[6] = Drug uptake in endoplasmic reticulum of human HeLa cells at 4 uM after 4 hrs by ER-tracker green-based confocal microscopic method; type: ADME, subcellular; procedure, shortened: as §1
[7] = Dark toxicity against human HepG2 cells assessed as decrease in cell viability at 0.5 to 8 uM incubated for 2 hrs by MTT assay; type: cell-based; settings: hepg2, 2 h
Procedure, shortened: (§2)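 Cells seeded at 2 × 10^5 cells mL−1 in 96-well plates 24 h before; incubated with compound (0.4–0.0125 μM or 8–0.5 μM series) in dark 2 h, washed with PBS, re-fed, kept unirradiated. MTT (3 mg mL−1) added, 4 h at 37 °C, DMSO added, absorbance at 490 nm. Mean ± SEM of three independent experiments, each in quadruplicate. HepG2 cells were grown in RPMI 1640 and HeLa in DMEM.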

HepG2 = experiment: Photocytotoxicity against human HepG2 cells assessed as decrease in cell viability preincubated in dark for 2 hrs followed by illumination by halogen lamp for 20 mins by MTT assay; type: functional, cell-based
Procedure, shortened: (§3)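 Cells seeded at 2 × 10^5 cells mL−1 in 96-well plates 24 h before; 2 h dark incubation with compound (0.0125–0.4 μM or 0.5–8 μM), PBS wash, re-feed. Then 300 W halogen lamp with red filter (λ > 610 nm), 40 mW cm−2, 20 min at r.t. (48 J cm−2). MTT read-out at 490 nm. IC50 = concentration killing 50% of cells. Three independent experiments, quadruplicate.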

[8] = Drug uptake in human HeLa cells at 4 uM after 4 hrs by flow cytometric method; type: ADME, cell-based
Procedure, shortened: (§4)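 Cells in 35 mm dishes incubated in RPMI 1640 at 37 °C, 5% CO2, with 2 μM for 2 h or 4 μM for 4 h. Rinsed, trypsinised, pelleted at 400g, resuspended in HBSS. Flow cytometry on 10^4 cells: excitation 640 nm, emission 720–840 nm. Triplicate; mean ± SD of three independent experiments.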

[9] = Induction of singlet oxygen generation in DMF assessed as increase in decay of DPBF at 1 uM by spectroscopic method
[10] = Induction of singlet oxygen generation in PBS assessed as increase in decay of DPBF at 2 uM by spectroscopic method; type: functional
[11] = Drug uptake in human HepG2 cells at 4 uM after 4 hrs by flow cytometric method; type: ADME, cell-based; settings: hepg2, 4 h; procedure, shortened: as §4
HeLa = experiment: Photocytotoxicity against human HeLa cells assessed as decrease in cell viability preincubated in dark for 2 hrs followed by illumination by halogen lamp for 20 mins by MTT assay; type: functional, cell-based; procedure, shortened: as §3
[12] = Dark toxicity against human HeLa cells assessed as decrease in cell viability at 0.5 to 8 uM incubated for 2 hrs by MTT assay; type: cell-based; procedure, shortened: as §2
[13] = Stability of the compound in PBS at 2 uM measured over 25 mins in presence of illumination by halogen lamp; type: physicochemical; settings: buffer

Row | Drug uptake [1] | Drug uptake [2] | Drug uptake [3] | Drug uptake [4] | Drug uptake [5] | Drug uptake [6] | Drug uptake [8] | Drug uptake [11] | Stability [13] | Structure (SMILES) | Activity [7] | IC50 (HepG2) | Activity [9] | Activity [10] | IC50 (HeLa) | Activity [12]
1 | Not Active | Not Active | Not Active | Not Active | Not Active | Not Active | – | – | – | CCOC(=O)COc1ccc(C2=C3C(C)=C(Br)C(/C=C/c4ccc5c(c4)c4ccccc4n5CCOCCOCCOC)=[N+]3[B-](F)(F)n3c(/C=C/c4ccc5c(c4)c4ccccc4n5CCOCCOCCOC)c(Br)c(C)c32)cc1 | – | – | – | – | – | –
2 | Not Active | Active | Not Active | Not Active | Not Active | Active | Active | Active | Stable | COCCOCCOCCn1c2ccccc2c2cc(/C=C/C3=[N+]4C(=C(c5ccc(OCC(=O)NCCc6ccc(S(=O)(=O)NC(=O)NC7CCCCC7)cc6)cc5)c5c(C)c(Br)c(/C=C/c6ccc7c(c6)c6ccccc6n7CCOCCOCCOC)n5[B-]4(F)F)C(C)=C3Br)ccc21 | Non-Toxic | 5.2 µM | Active | Active | 3.2 µM | Non-Toxic
